Only some compounds are listed: those with a hit (about 4.3% of all), similar ones and a draw of the others.
TAAR1 agonist – human TAAR1 agonism; AID 624467; Q96RJ0; activation, % at 3 µM; CHO RD-HGA16 TAAR1, Fluo-8 calcium fluorescence; vehicle wells 0%, saturating PEA agonist 100%; 0.99% of 360,000 active;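 active = activation above the mean activation of all test compounds in the run plus 3 SD, cut at about 38% in these data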
Target sequence (Q96RJ0 whole entry, looked up): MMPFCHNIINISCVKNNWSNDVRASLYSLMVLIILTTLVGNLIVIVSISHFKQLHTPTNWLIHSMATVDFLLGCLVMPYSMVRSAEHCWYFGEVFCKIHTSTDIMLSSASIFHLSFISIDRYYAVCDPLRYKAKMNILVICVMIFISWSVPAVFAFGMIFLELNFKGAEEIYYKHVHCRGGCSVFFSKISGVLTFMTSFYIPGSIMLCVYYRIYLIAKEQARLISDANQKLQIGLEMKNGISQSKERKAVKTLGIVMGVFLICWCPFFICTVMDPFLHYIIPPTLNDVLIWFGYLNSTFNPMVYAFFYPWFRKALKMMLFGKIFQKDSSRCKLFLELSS
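System: CHO-derived RD-HGA16 cells with stable Gα16 and human TAAR1 / Times: 17-24 h plating, Fluo-8 75 min 37 °C, 30 min RT / Technique: calcium-sensitive Fluo-8 signal, excitation 470-495, emission 515-575 nm / Measure: % activation relative to PEA EC100 response / Benchmarks: DMSO and PEA EC100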
TAAR1 antagonist – antagonists of human TAAR1; CHO RD-HGA16 TAAR1, Fluo-8 calcium fluorescence, antagonist; inhibition, % at 3 µM; 1.5% of 360,000 active; AID 624466;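 active = inhibition above a per-plate cutoff, the mean inhibition of test compounds on that plate plus 3 SD, cut at about 49% in these data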;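 also: 0% = DMSO plus EC80 beta-PEA response and 100% = DMSO alone without agonist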
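Material: RD-HGA16 CHO cells with stable hTAAR1 and Gα16; Dosing: single nominal final test compound concentration of 3 µM; Schedule: seeding 17-24 h prior, 75-min 37 °C, 30-min RT dye loading; Detection: kinetic Fluo-8 calcium fluorescence measurement; Measure: % inhibition from peak post-agonist over basal fluorescence ratio; Benchmarks: vehicle and agonist controls.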
CHO parental Ca – counter-screen for OX1R antagonists: effect in parental CHO cells. inhibition, % at 5.6 µM. parental CHO-K1, ATP-induced calcium, Fluo-8 fluorescence. AID 463079. 0.63% of 330,000 active;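 active = inhibition above that plate's mean sample inhibition plus 3 SD, cut at about 26% in these data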;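 also: 0% = ATP-challenged DMSO wells and 100% = DMSO wells without ATP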
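Test system: untransfected parental CHO cell line; also added: ATP stimulus; dosing: 5.6 µM, single dose; signal: calcium-sensitive Fluo-8 fluorescence; measure: percent inhibition of ATP-evoked calcium rise, normalized to controls; benchmarks: low control ATP plus DMSO, high control DMSO only; replication: one well per compound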
OX1R antag-1 – OX1R (human) antagonism. OX1R-expressing cells, FRET antagonist read-out. inhibition, % at 6.6 µM. 1.8% of 330,000 active. O43613; in the data active = inhibition mostly above about 38%, no sharp cut-off; inactive = mostly below about 40%;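 also: 0% = agonist challenge alone and 100% = reference antagonist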
GalR3 antagonist – blocks the human galanin receptor 3; O60755; HEK293 GalR3-CNG cAMP membrane potential fluorescence; galR3 body fused to GalR1 C-terminus; inhibition, % at 3 µM; 0.44% of 360,000 active; AID 651719;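 active = inhibition above the screen-wide average plus 3 SD, cut at about 13% in these data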;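 also: forskolin and galanin both at EC90 stimulate the cells; cAMP rise reported by CNG channel membrane potential dye signal; 0% = forskolin plus galanin with DMSO and 100% = forskolin alone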
OX1R antag-2 – blocks the human orexin 1 receptor; CHO/OX1R cells, Fluo-8 calcium fluorescence, orexin A; O43613; inhibition, % at 5 µM; AID 434989; 0.43% of 330,000 active;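 active = inhibition above its plate's threshold, mean inhibition of all tested compounds on the plate plus 3 SD, cut at about 37% in these data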;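 also: 0% = orexin A challenge wells and 100% = SB-334867-A antagonist wells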
OX1R Ca confirm – OX1R (human) antagonism, confirmed | shares compounds with OX1R antag-2 | CHO/OX1R cells, orexin A calcium Fluo-8 fluorescence | inhibition, % at 5 µM | 38% of 1,100 active | AID 492963; in the data active = inhibition above about 29%;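 also: 0% = agonist challenge alone and 100% = reference antagonist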
CHO Ca counter – signal in parental CHO cells, OX1R antagonist counter-screen; shares compounds with OX1R antag-2; parental CHO-K1, ATP-induced calcium, Fluo-8 fluorescence; inhibition, % at 5.6 µM; 9.3% of 1,100 active; AID 492965;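 active = inhibition above a per-plate limit, the mean inhibition of that plate's test compounds plus 3 SD, cut at about 25% in these data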;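 also: 0% = ATP challenge with DMSO and 100% = DMSO without ATP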
The depositor's hits bear a star; x = not tested or not shown.

SMILES	TAAR1 agonist	TAAR1 antagonist	CHO parental Ca	OX1R antag-1	GalR3 antagonist	OX1R antag-2	OX1R Ca confirm	CHO Ca counter
CCCNC(=O)C[C@@H]1CC[C@H]2NC[C@H](O)COC[C@@H]2O1	7	-13	x	x	-1	x	x	x
Cc1coc2cc3oc(=O)ccc3cc12	1	-4	-1	5	-8	106*	2	18
COc1ccc(S(=O)(=O)n2nc(OC(=O)c3c(-c4ccccc4Cl)noc3C)cc2N)cc1	13	4	4	41	-3	36	-8	-13
COc1ccc(C)cc1NC(=O)NC1CCCc2ccccc21 (stereo not drawn)	-3	-13	-9	19	1	-14	x	x
O=C(Nc1cccc(NC(=O)c2ccccc2Cl)c1)c1ccco1	1	9	-9	48	-1	-9	x	x
CC1(C)CC2CC(C)(CN2S(=O)(=O)c2ccc(C(=O)Nc3cc(S(=O)(=O)N4CCOCC4)ccc3Cl)cc2)C1 (stereo not drawn)	6	0	-2	16	-4	10	x	x
COc1cccc(-c2nnc3sc(-c4ccc(C)cc4)nn23)c1	x	x	-12	12	x	-14	x	x
COc1ccc(NC(=O)c2cc(-c3ccccc3Cl)on2)cc1OC	7	39	-25	41	-5	37	30*	-3
O=C1OC(/C=C/c2ccccc2)=NC/1=C\c1cccnc1	0	8	6	23	-4	50*	4	1
O=C1OC(CN(Cc2ccccc2)Cc2ccccc2)CN1N=Cc1ccc([N+](=O)[O-])o1 (stereo not drawn)	-1	27	x	x	-2	x	x	x
C=CCSc1nnc(-c2cc3c(s2)-c2ccccc2CC3)o1	5	10	0	55	3	34	-1	-6
CCCCn1c(N)c(N(CCC(C)C)C(=O)c2c(CC)noc2C)c(=O)[nH]c1=O	1	-5	x	x	-4	x	x	x
COc1cc(CNC(C)c2ccccc2)cc(Br)c1OCc1ccccc1 (stereo not drawn)	18	38	-3	-2	-1	46*	22	-3
COc1ccc(N(CC(=O)Nc2cccc(N(C)S(C)(=O)=O)c2)S(=O)(=O)c2ccccc2)cc1Cl	7	27	-6	68	9	59*	56*	-3
Cc1ccc(S(=O)(=O)N2C[C@@H]3[C@H]4CC[C@H](C4)[C@@H]3[C@@H](C)[C@H]2c2ccco2)cc1	-1	-1	-7	28	-7	82*	3	23
COC(=O)C1(C(=O)OC)c2ncccc2N(S(=O)(=O)c2ccc(C)cc2)C1CC(=O)c1ccccc1 (stereo not drawn)	11	11	x	x	-7	x	x	x
CNc1snc(C)c1C(=O)OCC(=O)c1ccc(Cl)cc1	5	17	2	19	-1	37	16	45*
O=C(COc1ccc(CNC[C@H]2O[C@@H](n3ccc(=O)[nH]c3=O)[C@H](O)[C@@H]2O)cc1)Nc1nccs1	1	-17	x	x	-6	x	x	x
CCc1cc2c(nc1CC)CCCN2S(=O)(=O)c1ccc(OC)cc1	1	-24	x	x	2	x	x	x
COC(=O)CSc1nnc(-c2ccc(S(=O)(=O)NCc3ccccc3Cl)cc2)o1	4	-13	12	14	-3	26	33*	10
COc1cccc(S(=O)(=O)N2C[C@H](O)COC[C@H]3O[C@@H](CC(=O)N4CCN(C)CC4)CC[C@@H]32)c1	1	-14	x	x	-5	x	x	x
Cc1[nH]c2ccccc2c1/C=N/Nc1nc(Nc2ccccc2)nc(N2CCOCC2)n1	13	24	-17	5	-5	-26	x	x
CC(=O)c1ccc(-c2cccc([C@H]3[C@@H]4C=CC[C@@H](C)[C@@H]4C(=O)N3Cc3ccccc3)c2)cc1	-1	-21	-31	27	-5	-16	x	x
Cc1ccc(C)c2[nH]c(=O)c(C(c3nnnn3CCc3ccccc3)N3CCOCC3)cc12 (stereo not drawn)	21	19	-27	12	-5	-22	x	x
CCOc1ccc(NC2=C(Cl)C(=O)N(Cc3ccccc3)C2=O)cc1	0	-8	5	33	2	51*	-7	-8
COCCN(CC(=O)Nc1cccc(C)c1C)C(=O)Cc1ccsc1	-1	-5	-7	1	-6	-17	x	x
COc1ccc(/C=C2\C(=O)NC(=S)N2C(=O)c2ccc(F)cc2)cc1	29	31	23	28	-10	42	20	24
CC(C)(C)OC(=O)N1CCC[C@@H]1C(=O)N1CCC[C@@H]1C(=O)NCc1ccccc1Cl	2	-10	x	x	-6	x	x	x
CCCOc1ccc(-c2c(C(=O)N/N=C/c3ccc(C)cc3)nnn2-c2nonc2N)cc1	37	-68	-36	8	-1	-18	x	x

Compound activity: PubChem BioAssay, The Scripps Research Institute Molecular Screening Center
